This passage reports Activity, inhibition and Kd results from ChEMBL document CHEMBL5705891, “Small-molecule kinase inhibitors provide insight into Mps1 cell cycle function” (Nat Chem Biol, 2010).

Data set [1] addresses AP2-associated protein kinase 1 (Homo sapiens) (UniProt Q2M2I8). The data set is described as follows: Inhibition of AAK1 (unknown origin) assessed as residual enzyme activity at 10 uM by Ambit kinase binding assay relative to control.
Data set [2] has as its target Bone morphogenetic protein receptor type-1B (Homo sapiens) (UniProt O00238). The data set is described as follows: Inhibition of BMPR1B (unknown origin) assessed as residual enzyme activity at 10 uM by Ambit kinase binding assay relative to control.
For data set [3], the target named is Inhibitor of nuclear factor kappa-B kinase subunit epsilon (Homo sapiens) (UniProt Q14164). Description: Inhibition of IKK-epsilon (unknown origin) assessed as residual enzyme activity at 10 uM by Ambit kinase binding assay relative to control.
Sequence of Inhibitor of nuclear factor kappa-B kinase subunit epsilon (Homo sapiens) (Q14164 whole entry): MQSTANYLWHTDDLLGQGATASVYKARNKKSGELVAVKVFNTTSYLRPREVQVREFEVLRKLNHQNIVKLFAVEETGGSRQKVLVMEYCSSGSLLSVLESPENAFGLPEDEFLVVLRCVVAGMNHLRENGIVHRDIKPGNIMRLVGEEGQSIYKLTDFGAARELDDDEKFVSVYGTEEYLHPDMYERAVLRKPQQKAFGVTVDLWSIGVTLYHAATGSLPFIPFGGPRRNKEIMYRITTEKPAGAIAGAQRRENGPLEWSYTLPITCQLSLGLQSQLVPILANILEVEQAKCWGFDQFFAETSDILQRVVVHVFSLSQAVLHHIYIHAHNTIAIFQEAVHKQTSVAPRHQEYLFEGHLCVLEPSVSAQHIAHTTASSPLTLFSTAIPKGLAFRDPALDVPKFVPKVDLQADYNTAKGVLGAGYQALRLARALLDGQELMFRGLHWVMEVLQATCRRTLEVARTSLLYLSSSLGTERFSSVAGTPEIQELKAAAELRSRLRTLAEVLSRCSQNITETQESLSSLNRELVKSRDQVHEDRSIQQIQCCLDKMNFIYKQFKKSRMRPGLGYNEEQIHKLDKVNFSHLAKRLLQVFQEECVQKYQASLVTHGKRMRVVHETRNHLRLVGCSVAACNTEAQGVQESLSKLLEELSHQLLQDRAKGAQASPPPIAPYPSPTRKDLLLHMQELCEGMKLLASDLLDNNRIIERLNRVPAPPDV
The target of data set [4] is Dual specificity mitogen-activated protein kinase kinase 3 (Homo sapiens) (UniProt P46734). The data set is described as follows: Inhibition of MEK3 (unknown origin) assessed as residual enzyme activity at 10 uM by Ambit kinase binding assay relative to control.
Sequence of Dual specificity mitogen-activated protein kinase kinase 3 (Homo sapiens) (P46734 whole entry): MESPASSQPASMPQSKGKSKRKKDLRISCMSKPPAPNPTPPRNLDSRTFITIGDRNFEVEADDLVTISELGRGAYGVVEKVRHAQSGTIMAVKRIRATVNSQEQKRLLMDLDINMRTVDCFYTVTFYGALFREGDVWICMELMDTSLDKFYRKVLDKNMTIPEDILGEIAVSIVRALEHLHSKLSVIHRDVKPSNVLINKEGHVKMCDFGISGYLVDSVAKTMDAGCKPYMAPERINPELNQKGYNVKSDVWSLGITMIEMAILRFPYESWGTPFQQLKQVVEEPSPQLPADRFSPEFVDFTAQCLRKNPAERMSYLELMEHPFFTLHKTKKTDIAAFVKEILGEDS
The target in data set [5] is Serine/threonine-protein kinase Nek2 (Homo sapiens) (UniProt P51955). Description: Inhibition of NEK2 (unknown origin) assessed as residual enzyme activity at 10 uM by Ambit kinase binding assay relative to control.
Data set [6] addresses Mitogen-activated protein kinase 12 (Homo sapiens) (UniProt P53778). Description: Inhibition of p38-gamma (unknown origin) assessed as residual enzyme activity at 10 uM by Ambit kinase binding assay relative to control.
Data set [7] concerns the target Ribosomal protein S6 kinase alpha-4 (Homo sapiens) (UniProt O75676). The data set is described as follows: Inhibition of RPS6KA4 kinase domain 2 (unknown origin) assessed as residual enzyme activity at 10 uM by Ambit kinase binding assay relative to control.
For data set [8], the target named is Serine/threonine-protein kinase 16 (Homo sapiens) (UniProt O75716). Description: Inhibition of STK16 (unknown origin) assessed as residual enzyme activity at 10 uM by Ambit kinase binding assay relative to control.
The target in data set [9] is Tyrosine-protein kinase Tec (Homo sapiens) (UniProt P42680). The data set is described as follows: Inhibition of TEC (unknown origin) assessed as residual enzyme activity at 10 uM by Ambit kinase binding assay relative to control.
Sequence of Tyrosine-protein kinase Tec (Homo sapiens) (P42680 whole entry): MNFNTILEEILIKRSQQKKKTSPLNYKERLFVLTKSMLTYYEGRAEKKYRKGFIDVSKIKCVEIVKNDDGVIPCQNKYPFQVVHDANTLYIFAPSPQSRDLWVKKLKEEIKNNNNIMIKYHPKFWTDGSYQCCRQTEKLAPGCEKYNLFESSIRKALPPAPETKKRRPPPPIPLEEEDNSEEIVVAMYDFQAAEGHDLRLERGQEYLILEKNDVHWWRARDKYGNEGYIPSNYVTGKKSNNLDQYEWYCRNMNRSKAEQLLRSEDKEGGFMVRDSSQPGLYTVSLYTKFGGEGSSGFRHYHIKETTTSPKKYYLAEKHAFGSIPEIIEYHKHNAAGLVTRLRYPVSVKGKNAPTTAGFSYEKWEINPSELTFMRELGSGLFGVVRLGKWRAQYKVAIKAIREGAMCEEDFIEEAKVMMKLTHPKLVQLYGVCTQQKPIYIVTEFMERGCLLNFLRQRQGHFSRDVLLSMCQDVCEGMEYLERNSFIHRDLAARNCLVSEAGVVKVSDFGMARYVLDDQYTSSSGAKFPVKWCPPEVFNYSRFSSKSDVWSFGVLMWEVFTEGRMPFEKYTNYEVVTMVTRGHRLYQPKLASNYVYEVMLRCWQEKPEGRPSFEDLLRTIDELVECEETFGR
Data set [10] deals with U2OS. Description: Reversal of nocodazole-induced mitotic arrest in human U2OS cells assessed as Ser10 phosphorylated Histone H3-positive 4c population at 5 uM incubated for 16 hrs by flow cytometry (reference value: 94 %). It is filed as functional.
For data set [11], the system named is U2OS. The data set is described as follows: Reversal of nocodazole-induced mitotic arrest in human U2OS cells assessed as Ser10 phosphorylated Histone H3-positive 4c population at 10 uM incubated for 16 hrs by flow cytometry (reference value: 94 %). The class given is functional.
Data set [12] deals with Mitogen-activated protein kinase 7 (Homo sapiens) (UniProt Q13164). The data set is described as follows: Inhibition of ERK5 (unknown origin) assessed as residual enzyme activity at 10 uM by Ambit kinase binding assay relative to control.
The test system of data set [13] is U2OS. Description: Reversal of s-trityl cysteine-induced mitotic arrest in human U2OS cells assessed as accumulation of 4N phosphorylated Histone H3-negative cells incubated for 16 hrs by flow cytometry. The class given is functional, cell-based. The following applies: dose 5-10 µM. (In general: A flow cytometer gives signals particle by particle.)
For data set [14], the system named is U2OS. The data set is described as follows: Induction of aneuploidy in UTRM10 cells (unknown origin) expressing LAP-tagged Mps1 M602Q mutant at 5 uM treated for 48 hrs by FACS analysis. The class given is functional, cell-based. An outline of the steps:
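UTRM10 cells expressing RNAi-resistant LAP-Mps1 WT or M602Q were treated with compound or DMSO for 48 h, then DNA content was analysed by FACS.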

Data set [15] concerns TERT-RPE1. Description: Induction of aneuploidy in human TERT-RPE1 cells assessed as average chromosome number at 10 uM treated for 24 hrs by karyo-typing analysis (reference value: 45.9 +/- 0.3). It is filed as functional. An outline of the steps:
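Asynchronous cells were exposed to 10 μM compound for 24 h. Medium was then replaced with medium containing 100 ng/mL colcemid for 2 h to arrest cells in metaphase, after which cells were harvested and karyotyped.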

A short description of data set [16]: Inhibition of Mps1 in Potoroo PTK2 cells expressing EyFP-tagged human Mad2 assessed as reduction in time spent in mitosis at 10 uM incubated for 1 hr by fluorescence based imaging analysis relative to control. Also on record: species or system Pt K2. Particulars: Potorous tridactylus. An outline of the steps: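 Randomly cycling PtK2 cells stably expressing hsMad2-EYFP were pretreated 1 h with 10 μM inhibitor, DMSO or no treatment. Time-lapse imaging at 37°C, 5% CO₂ scored mitotic duration from NEB to NER. Average time was reported (N=26–29); 95% CI; Student's t test.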

Data set [17] is described as follows: Inhibition of Mps1 in nocodazole-treated Potoroo PTK2 cells expressing EyFP-tagged human Mad2 assessed as decrease in Mad2 recruitment to kinetochore at 10 uM incubated for 1 hr by fluorescence based imaging analysis relative to nocodazole. Also on record: species or system Pt K2. Particulars: Potorous tridactylus. An outline of the steps:
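PtK2 (male Potorous tridactylus kidney) cells stably expressing human Mad2-EYFP, cultured in Advanced MEM with 2% FBS. Cells were pretreated 1 h with 10 μM inhibitor or DMSO, then given DMSO or nocodazole (200 ng·ml⁻¹). Time-lapse imaging ran at 37°C from NEBD. Kinetochore Mad2-EYFP density was background-corrected and normalized. N=20–29 cells; 95% CI; Student's t test.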

For data set [18], the system named is HCT-116. Description: Cytotoxicity against human HCT-116 cells assessed as loss of clonal survival at 5 to 10 uM incubated for 10 days by crystal violet staining based assay. The class given is functional, cell-based. Particulars: dose 5-10 µM, time 10.0 day. In a few lines: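 Colony outgrowth: cells plated at 200 cells per 60-mm dish, exposed to compound or DMSO vehicle and stained with crystal violet after 10 days. HCT116 grown in McCoy's 5A; A549 and HeLa in DMEM; hTERT-RPE1 in DMEM/F-12. All media had 10% FBS and penicillin/streptomycin, 37°C, 5% CO2. Quantified from 3 independent experiments, mean + SD, Student's t test.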

Data set [19] has as its system A549. Description: Antiproliferative activity against human A549 cells at 10 uM incubated for 4 days by Syto60 staining based assay. The class given is functional, cell-based. The following applies: time 4.0 day.
Data set [20] relates to HeLa. Description: Antiproliferative activity against human HeLa cells at 10 uM incubated for 4 days by Syto60 staining based assay. It is filed as functional, cell-based. The following applies: time 4.0 day. An outline of the steps:
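Proliferation read by Syto60 nucleic acid stain fluorescence (excitation 635 nm, emission 695 nm) after treatment for up to 96 h. Each time point normalized to its DMSO control. Mean ± SD from 4 independent experiments. Cells kept at 37°C, 5% CO2 in 10% FBS-supplemented medium.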

The subject of data set [21] is TERT-RPE1. The data set is described as follows: Antiproliferative activity against hTERT-RPE1 cells at 10 uM incubated for 4 days by Syto60 staining based assay. It is filed as toxicity, cell-based. The following applies: human, tert-rpe1, 96 h, time 4 day.
Data set [22] concerns HCT-116. Description: Antiproliferative activity against human HCT-116 cells with p53+/+ at 10 uM measured after 96 hrs in presence of Z-VAD-FMK by Syto60 staining based assay. The class given is functional, cell-based.
Data set [23] concerns the target Dual specificity protein kinase CLK1 (Homo sapiens, UniProt P49759). The data set is described as follows: Binding affinity to CLK1 (unknown origin) assessed as dissociation constant by Ambit kinase binding assay.
In data set [24] the target is Insulin receptor (Homo sapiens, UniProt P06213). The data set is described as follows: Binding affinity to INSR (unknown origin) assessed as dissociation constant by Ambit kinase binding assay.
Data set [25] deals with Activated CDC42 kinase 1 (Homo sapiens, UniProt Q07912). Description: Binding affinity to TNK2 (unknown origin) assessed as dissociation constant by Ambit kinase binding assay.

The source made the active and inactive calls. The calls are words filed in the database; no cut-off is given here.

Sequence of AP2-associated protein kinase 1 (Homo sapiens) (Q2M2I8 whole entry, looked up): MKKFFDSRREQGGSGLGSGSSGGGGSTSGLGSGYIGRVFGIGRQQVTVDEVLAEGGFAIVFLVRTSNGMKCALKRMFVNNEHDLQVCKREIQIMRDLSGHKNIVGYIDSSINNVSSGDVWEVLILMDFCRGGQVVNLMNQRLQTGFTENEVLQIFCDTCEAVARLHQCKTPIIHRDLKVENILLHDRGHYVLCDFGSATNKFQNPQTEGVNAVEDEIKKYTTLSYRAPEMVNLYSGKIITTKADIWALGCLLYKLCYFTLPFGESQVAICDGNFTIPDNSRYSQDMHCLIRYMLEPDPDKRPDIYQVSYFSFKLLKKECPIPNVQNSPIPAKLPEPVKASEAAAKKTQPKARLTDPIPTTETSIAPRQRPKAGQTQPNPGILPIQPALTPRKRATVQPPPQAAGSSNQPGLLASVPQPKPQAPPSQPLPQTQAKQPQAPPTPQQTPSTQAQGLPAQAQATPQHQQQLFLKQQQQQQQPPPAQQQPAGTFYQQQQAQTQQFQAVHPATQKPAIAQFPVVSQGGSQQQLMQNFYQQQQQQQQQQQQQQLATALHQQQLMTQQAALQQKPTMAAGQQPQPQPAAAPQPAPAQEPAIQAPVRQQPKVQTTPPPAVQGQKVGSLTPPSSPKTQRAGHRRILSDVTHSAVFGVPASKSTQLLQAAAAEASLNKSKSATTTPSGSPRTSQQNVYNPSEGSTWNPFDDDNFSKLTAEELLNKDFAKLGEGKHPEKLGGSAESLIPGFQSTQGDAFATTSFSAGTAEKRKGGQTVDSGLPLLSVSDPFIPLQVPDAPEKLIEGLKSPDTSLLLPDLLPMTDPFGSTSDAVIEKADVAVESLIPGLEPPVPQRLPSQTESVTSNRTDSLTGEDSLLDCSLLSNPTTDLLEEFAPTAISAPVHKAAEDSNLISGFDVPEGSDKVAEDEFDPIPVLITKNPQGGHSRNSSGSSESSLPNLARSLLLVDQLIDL
Sequence of Mitogen-activated protein kinase 12 (Homo sapiens) (P53778 whole entry, the tested form may be a part): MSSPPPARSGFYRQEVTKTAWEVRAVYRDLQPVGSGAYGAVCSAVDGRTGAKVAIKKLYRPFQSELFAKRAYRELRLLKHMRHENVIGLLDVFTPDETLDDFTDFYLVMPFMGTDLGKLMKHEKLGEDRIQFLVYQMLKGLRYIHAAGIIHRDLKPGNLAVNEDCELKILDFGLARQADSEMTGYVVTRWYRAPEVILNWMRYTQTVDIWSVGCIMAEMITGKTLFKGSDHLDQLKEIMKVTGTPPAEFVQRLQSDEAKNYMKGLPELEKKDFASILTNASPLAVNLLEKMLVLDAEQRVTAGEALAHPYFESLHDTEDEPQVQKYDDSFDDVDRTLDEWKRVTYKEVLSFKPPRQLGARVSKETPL
Sequence of Dual specificity protein kinase CLK1 (P49759 whole entry): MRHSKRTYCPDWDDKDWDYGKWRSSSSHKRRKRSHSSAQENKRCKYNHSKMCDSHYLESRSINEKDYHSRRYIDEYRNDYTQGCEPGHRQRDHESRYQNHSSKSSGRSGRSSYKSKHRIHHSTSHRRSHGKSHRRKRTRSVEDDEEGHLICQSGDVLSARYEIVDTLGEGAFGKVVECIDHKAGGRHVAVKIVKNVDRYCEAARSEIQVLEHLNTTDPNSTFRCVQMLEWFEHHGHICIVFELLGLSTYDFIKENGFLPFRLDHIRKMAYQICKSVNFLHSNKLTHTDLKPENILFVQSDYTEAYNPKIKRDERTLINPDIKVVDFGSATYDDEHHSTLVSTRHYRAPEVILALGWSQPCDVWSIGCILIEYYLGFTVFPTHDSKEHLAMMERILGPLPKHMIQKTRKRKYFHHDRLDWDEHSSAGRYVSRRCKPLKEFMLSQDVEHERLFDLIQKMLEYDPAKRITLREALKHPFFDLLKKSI
Sequence of Bone morphogenetic protein receptor type-1B (Homo sapiens) (O00238 whole entry): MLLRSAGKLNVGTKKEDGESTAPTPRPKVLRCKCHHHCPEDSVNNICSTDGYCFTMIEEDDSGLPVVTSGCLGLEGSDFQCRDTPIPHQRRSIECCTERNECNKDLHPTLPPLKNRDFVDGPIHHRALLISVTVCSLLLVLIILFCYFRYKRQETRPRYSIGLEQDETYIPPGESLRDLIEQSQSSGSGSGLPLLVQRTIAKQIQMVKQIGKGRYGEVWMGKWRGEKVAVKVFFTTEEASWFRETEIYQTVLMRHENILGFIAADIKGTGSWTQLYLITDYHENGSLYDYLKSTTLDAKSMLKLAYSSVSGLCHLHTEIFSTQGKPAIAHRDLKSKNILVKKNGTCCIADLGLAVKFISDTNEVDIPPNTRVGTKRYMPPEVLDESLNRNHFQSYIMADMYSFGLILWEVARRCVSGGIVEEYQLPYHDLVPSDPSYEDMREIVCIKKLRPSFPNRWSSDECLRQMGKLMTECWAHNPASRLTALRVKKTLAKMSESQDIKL
Sequence of Ribosomal protein S6 kinase alpha-4 (Homo sapiens) (O75676 whole entry, looked up, the tested form may be a part): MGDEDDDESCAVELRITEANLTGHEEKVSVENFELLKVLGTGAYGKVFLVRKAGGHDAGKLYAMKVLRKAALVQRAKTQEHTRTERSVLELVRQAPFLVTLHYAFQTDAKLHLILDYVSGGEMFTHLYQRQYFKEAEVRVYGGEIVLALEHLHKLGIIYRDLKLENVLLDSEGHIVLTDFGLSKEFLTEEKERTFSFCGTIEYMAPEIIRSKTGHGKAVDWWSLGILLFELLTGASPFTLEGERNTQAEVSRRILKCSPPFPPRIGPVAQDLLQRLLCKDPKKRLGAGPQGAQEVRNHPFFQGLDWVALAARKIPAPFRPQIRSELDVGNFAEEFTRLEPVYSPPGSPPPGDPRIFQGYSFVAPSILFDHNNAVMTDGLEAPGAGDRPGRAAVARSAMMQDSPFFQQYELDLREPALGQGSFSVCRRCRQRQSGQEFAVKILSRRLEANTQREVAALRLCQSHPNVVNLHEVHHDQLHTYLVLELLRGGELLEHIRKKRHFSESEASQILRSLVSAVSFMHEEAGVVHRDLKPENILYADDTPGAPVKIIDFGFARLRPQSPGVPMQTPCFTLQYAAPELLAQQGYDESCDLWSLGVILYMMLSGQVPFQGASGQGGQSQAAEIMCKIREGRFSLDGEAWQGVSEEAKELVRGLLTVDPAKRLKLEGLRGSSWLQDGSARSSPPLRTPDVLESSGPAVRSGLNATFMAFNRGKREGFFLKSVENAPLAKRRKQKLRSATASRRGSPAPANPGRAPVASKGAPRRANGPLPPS

`O=C1c2ccccc2-c2n[nH]c3cccc1c23`: the Activity was 2.6% in [1]; 5% in [2]; 12% in data set [3]; 6% in data set [4]; 27% in [5]; 21% in data set [6]. The values for the Activity in data set [7], in data set [8] and in data set [9] were 3.4%, 1.4% and 28%, respectively.
For `COc1cc(N2CCC(O)CC2)ccc1Nc1cc(Nc2ccccc2S(=O)(=O)C(C)C)c2cc[nH]c2n1`, the Activity in data set [10] was 8%; in [11] it was 1%; in data set [12], 11%; in data set [13] it was “Dose-Dependent Effect”; in [15] it was 46.5; in data set [21], “Toxic”. The outcome in data set [14], in data set [18], in data set [19], in data set [20] and in data set [22] was Active. For the same molecule, the inhibition at 10 µM was about 40% in data set [16] and 70% in data set [17]. For the same molecule, the Kd was found to be 1900 nM in data set [23], 470 nM in data set [24] and 3100 nM in [25].

The inhibition is the share of the control response that was lost under treatment. Broadly, the Kd is the free concentration of one partner at which half of the binding sites on the other are occupied at equilibrium, for simple one-to-one binding.
